# Assay results as given in ChEMBL document CHEMBL1152806, “Discovery of a potent, selective, and orally efficacious pyrimidinooxazinyl bicyclooctaneacetic acid diacylglycerol acyltransferase-1 inhibitor” (J Med Chem, 2009).
# Activity calls are given as the source filed them. The rule behind the calls is not given here.
# Tests used:
# [1] = Bioavailability in dog at 1 to 3 mg/kg; assay type: ADME, organism-based, Canis lupus familiaris; settings: in vivo
# HuTu80 = assay: Inhibition of triacylglycerol synthesis in human HuTu 80 cells after 30 mins; assay type: functional, cell-based; settings: HuTu80, 0.5 h
# Summary of the method: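 Confluent HuTu 80 cells in serum-free medium, preincubated 30 min with compound (0.1% DMSO final). Then given 0.12 mM sodium oleate plus 1 µCi/mL 14C-oleate complexed to 0.03 mM BSA. Cells solubilized in SDS and lipids extracted; 14C in triacylglycerol measured by normal-phase HPLC with radio-flow detection. Lowry protein determined.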
# Rattus norvegicus [2] = assay: Reduction of plasma triacylglycerol excursion in 14 hrs fasted Han-Wistar rat at 0.3 mg/kg, po treated 2 hrs before bolus corn oil administration measured 1.5 hrs post corn oil challenge by oral lipid tolerance test relative to control; assay type: functional; parameters: scale not given: the % may be the effect or the level left
# Summary of the method: (§1)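 Male Han-Wistar rats (~230 g) on chow diet were fasted 14 h and given compound by oral gavage, suspended in HPMC/Tween. A corn oil bolus (5 mL/kg) followed 2 h later. After 1.5 h, blood was drawn from the abdominal vena cava and plasma TAG measured colorimetrically (GPO-PAP). Result is % reduction versus vehicle-treated controls; n = 6.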
# [3] = Metabolic stability in dog alamethicin-activated microsomes assessed as conversion to acyl glucuronide form after 1 hr; assay type: ADME, Canis lupus familiaris, Microsome
# Hepatocyte [4] = assay: Metabolic stability in rat hepatocytes assessed as conversion to acyl glucuronide form after 2 hrs; assay type: ADME, cell-based
# Mus musculus = assay: Inhibition of dietary-induced obesity in obese […] mouse model assessed as reduction in body weight at 20 mg/kg, po qd for 3 days relative to start weight; assay type: functional, organism-based; parameters: dose 20 mg/kg
# Summary of the method: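 Female C57BL/6 mice fed high-calorie cafeteria diet for 15 weeks to about 29 g, randomized into groups of 12. Oral gavage (10 mL/kg) once daily for 3 days, 2 h before the dark phase. Body weight recorded daily before dosing and expressed as percent change from day 0, compared with vehicle-treated diet-matched controls.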
# CYP1A2 = target: T1, CYP1A2 (Homo sapiens, UniProt P05177); assay: Inhibition of CYP1A2 at 30 uM; assay type: ADME
# T1 sequence (P05177 whole entry): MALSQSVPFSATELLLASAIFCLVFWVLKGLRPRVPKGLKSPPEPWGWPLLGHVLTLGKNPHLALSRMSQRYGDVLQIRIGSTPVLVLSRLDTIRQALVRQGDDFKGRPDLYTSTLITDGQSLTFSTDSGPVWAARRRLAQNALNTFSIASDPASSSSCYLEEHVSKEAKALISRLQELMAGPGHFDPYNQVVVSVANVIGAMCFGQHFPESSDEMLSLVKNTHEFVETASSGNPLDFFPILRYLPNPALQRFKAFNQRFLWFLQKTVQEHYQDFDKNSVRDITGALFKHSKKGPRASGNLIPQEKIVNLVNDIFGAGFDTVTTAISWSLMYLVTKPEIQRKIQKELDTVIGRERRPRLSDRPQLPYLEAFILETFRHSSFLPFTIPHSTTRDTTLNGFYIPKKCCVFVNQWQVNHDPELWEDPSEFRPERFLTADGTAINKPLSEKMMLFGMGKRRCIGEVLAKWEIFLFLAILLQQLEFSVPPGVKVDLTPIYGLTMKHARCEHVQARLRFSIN
# [5] = target: T2, Diacylglycerol O-acyltransferase 2 (Homo sapiens) (UniProt Q96PD7); assay: Inhibition of human DGAT2 at 10 uM by liquid scintillography
# T2 sequence (whole entry): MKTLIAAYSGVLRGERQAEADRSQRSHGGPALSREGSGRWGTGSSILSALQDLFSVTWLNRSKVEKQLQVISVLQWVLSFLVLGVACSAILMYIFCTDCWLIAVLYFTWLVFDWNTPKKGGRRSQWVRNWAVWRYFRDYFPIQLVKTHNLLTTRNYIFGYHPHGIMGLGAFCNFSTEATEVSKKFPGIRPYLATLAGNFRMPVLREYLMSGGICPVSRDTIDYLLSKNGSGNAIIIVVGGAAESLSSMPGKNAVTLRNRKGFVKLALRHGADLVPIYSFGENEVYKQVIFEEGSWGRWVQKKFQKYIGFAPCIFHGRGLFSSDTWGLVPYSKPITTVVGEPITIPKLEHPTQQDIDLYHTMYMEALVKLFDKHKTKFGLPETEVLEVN
# [6] = Metabolic stability in human alamethicin-activated microsomes assessed as conversion to acyl glucuronide form after 1 hr; assay type: ADME, Microsome
# CYP2D6 = CYP2D6 (Homo sapiens, UniProt P10635); assay: Inhibition of CYP2D6 at 30 uM; assay type: ADME
# Chain of CYP2D6 (P10635 whole entry): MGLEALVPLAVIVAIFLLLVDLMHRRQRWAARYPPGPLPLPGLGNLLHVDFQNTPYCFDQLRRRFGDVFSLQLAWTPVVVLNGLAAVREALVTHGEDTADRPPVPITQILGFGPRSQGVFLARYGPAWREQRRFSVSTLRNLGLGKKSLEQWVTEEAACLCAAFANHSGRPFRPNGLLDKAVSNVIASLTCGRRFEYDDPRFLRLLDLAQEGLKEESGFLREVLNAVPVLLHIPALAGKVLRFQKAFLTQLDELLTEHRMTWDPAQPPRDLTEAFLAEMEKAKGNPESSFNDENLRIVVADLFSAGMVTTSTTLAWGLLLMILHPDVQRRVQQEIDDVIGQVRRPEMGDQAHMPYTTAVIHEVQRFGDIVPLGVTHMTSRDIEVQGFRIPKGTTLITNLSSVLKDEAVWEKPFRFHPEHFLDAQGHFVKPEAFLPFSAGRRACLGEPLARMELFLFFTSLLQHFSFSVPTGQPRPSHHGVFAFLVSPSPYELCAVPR
# [7] = Plasma clearance in marmosets at 1 to 3 mg/kg; assay type: ADME, organism-based; parameters: dose 1-3 mg/kg; settings: callitrichinae sp.
# Plasma [8] = assay: Fraction unbound in rat plasma by LC-UVMS; assay type: ADME, cell-free
# Summary of the method: (§2)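 Equilibrium dialysis in plasma of the relevant species at 37 °C; free and bound drug quantified by LC-UVMS; reported as % free.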
# Rattus norvegicus [9] = assay: Reduction of plasma triacylglycerol excursion in 14 hrs fasted Han-Wistar rat at 0.1 mg/kg, po treated 2 hrs before bolus corn oil administration measured 1.5 hrs post corn oil challenge by oral lipid tolerance test relative to control; assay type: functional; parameters: scale not given: the % may be the effect or the level left; summary of the method: as §1
# [10] = Plasma clearance in dog at 1 to 3 mg/kg; assay type: ADME, organism-based, Canis lupus familiaris; parameters: dose 1-3 mg/kg
# [11] = Half life in marmosets at 1 to 3 mg/kg, iv; assay type: ADME, organism-based; parameters: dose 1-3 mg/kg, route intravenous; settings: callitrichinae sp., in vivo
# [12] = Plasma clearance in rat at 1 to 3 mg/kg; assay type: ADME, organism-based; parameters: dose 1-3 mg/kg
# [13] = Aqueous solubility at pH 7.4; assay type: physicochemical; settings: buffer
# [14] = Half life in marmosets at 1 to 3 mg/kg, po; assay type: ADME, organism-based; parameters: dose 1-3 mg/kg, route oral; settings: callitrichinae sp., in vivo
# CYP2C9 = CYP2C9 (Homo sapiens, UniProt P11712); assay: Inhibition of CYP2C9 at 30 uM; assay type: ADME
# Chain of CYP2C9 (P11712 whole entry): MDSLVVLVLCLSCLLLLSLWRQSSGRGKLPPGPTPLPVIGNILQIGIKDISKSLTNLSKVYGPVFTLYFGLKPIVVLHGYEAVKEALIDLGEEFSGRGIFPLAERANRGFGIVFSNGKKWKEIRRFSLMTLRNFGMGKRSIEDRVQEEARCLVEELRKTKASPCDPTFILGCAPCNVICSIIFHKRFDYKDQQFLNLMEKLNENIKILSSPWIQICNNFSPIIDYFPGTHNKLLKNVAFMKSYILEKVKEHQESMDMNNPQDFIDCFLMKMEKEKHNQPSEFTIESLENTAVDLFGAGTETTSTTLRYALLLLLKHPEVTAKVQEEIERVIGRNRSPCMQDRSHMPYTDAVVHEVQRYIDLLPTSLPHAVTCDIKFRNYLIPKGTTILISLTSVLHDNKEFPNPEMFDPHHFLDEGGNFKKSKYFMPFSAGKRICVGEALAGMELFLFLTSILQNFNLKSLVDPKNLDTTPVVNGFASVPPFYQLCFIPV
# [15] = Half life in dog at 1 to 3 mg/kg, iv; assay type: ADME, organism-based, Canis lupus familiaris; parameters: dose 1-3 mg/kg, route intravenous; settings: in vivo
# Plasma [16] = assay: Fraction unbound in human plasma by LC-UVMS; assay type: ADME, cell-free; summary of the method: as §2
# [17] = Apparent permeability from basolateral to apical side in MDCK cells at 10 uM; assay type: ADME, cell-based, Canis lupus familiaris; settings: dog, read-out: permeability
# Summary of the method: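 Cultured MDCK cells incubated with compound at 10 µM; apparent permeability (Papp, ×10^-6 cm/s) measured in both apical-to-basolateral and basolateral-to-apical directions.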
# Hepatocyte [18] = assay: Metabolic stability in human hepatocytes assessed as conversion to acyl glucuronide form after 2 hrs; assay type: ADME, cell-based
# [19] = Metabolic stability in rat alamethicin-activated microsomes assessed as conversion to acyl glucuronide form after 1 hr; assay type: ADME, Microsome
# Rattus norvegicus [20] = assay: Reduction of adipose triacylglycerol synthesis in 14 hrs fasted Han-Wistar rat assessed as decrease in ratio of [3H]palmitic acid incorporation in to TAG and DAG at 8 mg/kg, po after 1.5 hrs relative to control; assay type: functional; parameters: scale not given: the % may be the effect or the level left
# Summary of the method: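 Male Han-Wistar rats (~300 g) on chow diet were given compound by oral gavage, suspended in HPMC/Tween. At 1.5 h they were anaesthetised with inactin and a bolus of [3H]-palmitic acid was given via a jugular cannula. Epididymal fat was taken 20 min later, homogenised in duplicate with [14C]-oleic acid internal standard, and lipids separated by HPLC. Result is % reduction of the TAG/DAG label ratio versus vehicle; n = 10.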
# Plasma [21] = assay: Fraction unbound in dog plasma by LC-UVMS; assay type: ADME, cell-free, Canis lupus familiaris; summary of the method: as §2
# CYP2C19 = CYP2C19 (Homo sapiens, UniProt P33261); assay: Inhibition of CYP2C19 at 30 uM; assay type: ADME
# Chain of CYP2C19 (P33261 whole entry): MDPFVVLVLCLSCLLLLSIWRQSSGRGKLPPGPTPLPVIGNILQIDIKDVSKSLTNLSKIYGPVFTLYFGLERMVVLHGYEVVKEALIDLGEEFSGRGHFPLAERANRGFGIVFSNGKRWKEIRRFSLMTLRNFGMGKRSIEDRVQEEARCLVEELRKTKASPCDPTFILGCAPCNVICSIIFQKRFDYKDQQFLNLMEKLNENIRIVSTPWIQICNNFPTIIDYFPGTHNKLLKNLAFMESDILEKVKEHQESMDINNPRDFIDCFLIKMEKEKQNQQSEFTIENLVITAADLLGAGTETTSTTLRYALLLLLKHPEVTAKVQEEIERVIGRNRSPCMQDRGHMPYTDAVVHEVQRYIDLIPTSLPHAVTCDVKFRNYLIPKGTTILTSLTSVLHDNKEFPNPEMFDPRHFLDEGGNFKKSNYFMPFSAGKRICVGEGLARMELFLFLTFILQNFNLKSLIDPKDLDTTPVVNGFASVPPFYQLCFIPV
# [22] = Half life in dog at 1 to 3 mg/kg, po; assay type: ADME, organism-based, Canis lupus familiaris; parameters: dose 1-3 mg/kg, route oral; settings: in vivo
smiles,measurement,setting,value
CC1(C)Oc2ncnc(N)c2N=C1c1ccc(C23CCC(CC(=O)O)(CC2)CC3)cc1,bioavailability,[1],> 100%
same,IC50,HuTu80,3 nM
same,Activity,Rattus norvegicus [2],57%
same,Stability,[3],76%
same,Stability,Hepatocyte [4],18%
same,Activity,Mus musculus,Active
same,inhibition at 30 µM,CYP1A2,< 25%
same,inhibition,[5],0%
same,Stability,[6],25%
same,inhibition at 30 µM,CYP2D6,< 25%
same,clearance,[7],0.78 mL/min/kg
same,Fu,Plasma [8],0.91%
same,Activity,Rattus norvegicus [9],38%
same,clearance,[10],3.3 mL/min/kg
same,half-life,[11],13 h
same,clearance,[12],1.5 mL/min/kg
same,solubility,[13],12 µM
same,half-life,[14],9.5 h
same,inhibition at 30 µM,CYP2C9,< 25%
same,half-life,[15],8.6 h
same,Fu,Plasma [16],1%
same,Papp B→A at 10 µM,[17],26 ×10⁻⁶ cm/s
same,Stability,Hepatocyte [18],17%
same,Stability,[19],9%
same,Activity,Rattus norvegicus [20],54%
same,Fu,Plasma [21],0.6%
same,inhibition at 30 µM,CYP2C19,< 25%
same,half-life,[22],9.9 h
